This passage reports Activity results from ChEMBL document CHEMBL1138352, “On the intractability of estrogen-related receptor alpha as a target for activation by small molecules” (J Med Chem, 2007).

Calls of active or inactive are those of the source. No cut-off for these calls is given here.

Assay [1] has as its target T1, Estrogen-related receptor gamma (Homo sapiens) (UniProt P62508).
T1 sequence (whole entry): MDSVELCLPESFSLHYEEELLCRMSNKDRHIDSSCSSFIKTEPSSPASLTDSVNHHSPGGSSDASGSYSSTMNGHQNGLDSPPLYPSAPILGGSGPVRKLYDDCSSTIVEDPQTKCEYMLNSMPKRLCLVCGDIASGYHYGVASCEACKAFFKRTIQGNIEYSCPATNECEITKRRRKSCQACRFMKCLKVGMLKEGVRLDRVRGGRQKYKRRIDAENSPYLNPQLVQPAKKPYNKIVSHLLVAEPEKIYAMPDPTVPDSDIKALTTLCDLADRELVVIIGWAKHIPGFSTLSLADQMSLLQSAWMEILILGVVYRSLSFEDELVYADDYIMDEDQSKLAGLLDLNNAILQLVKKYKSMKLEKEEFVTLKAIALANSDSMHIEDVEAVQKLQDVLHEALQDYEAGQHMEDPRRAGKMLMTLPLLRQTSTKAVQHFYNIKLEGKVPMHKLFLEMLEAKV
Put plainly: Effect on interaction between ERRgamma ligand binding domain and RIP140 by FRET assay.

The target of assay [2] is T2, Steroid hormone receptor ERR1 (Homo sapiens) (UniProt P11474).
T2 sequence (whole entry): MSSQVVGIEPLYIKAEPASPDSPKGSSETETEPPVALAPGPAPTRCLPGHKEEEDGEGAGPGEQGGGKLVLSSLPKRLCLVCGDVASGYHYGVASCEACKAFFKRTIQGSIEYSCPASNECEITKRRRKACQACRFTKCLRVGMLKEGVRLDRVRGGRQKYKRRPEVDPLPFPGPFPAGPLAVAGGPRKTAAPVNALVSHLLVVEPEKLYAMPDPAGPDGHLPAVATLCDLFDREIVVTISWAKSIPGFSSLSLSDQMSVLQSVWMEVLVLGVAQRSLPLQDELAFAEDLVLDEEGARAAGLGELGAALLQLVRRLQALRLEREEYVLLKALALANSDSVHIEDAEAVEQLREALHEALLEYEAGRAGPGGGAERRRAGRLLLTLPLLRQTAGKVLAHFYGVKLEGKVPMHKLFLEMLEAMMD
Put plainly: Effect on interaction between ERRalpha ligand binding domain and RIP140 at 30 uM by FRET assay.

The target of assay [3] is T2, Steroid hormone receptor ERR1 (Homo sapiens). Put plainly: Activity at human ERRalpha expressed in HeLa cells assessed as estrogen response element activation at 50 uM after 24 ro 30 hrs by luciferase reporter gene assay. It is filed as cell-based. An outline of the steps: (§1)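 HeLa cells were co-transfected with an expression vector for human ERRα (wild type, or the F272A point mutant for line 1) and a luciferase reporter driven by a triple repeat of an estrogen response element. Luciferase activity in compound-exposed cells was compared with vehicle-treated cells.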

Assay [4] deals with HeLa. Put plainly: Activity at human ERRalpha F272A mutant expressed in HeLa cells assessed as estrogen response element activation at 10 uM after 24 to 30 hrs by luciferase reporter gene assay. It is filed as cell-based. An outline of the steps: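 HeLa cells transiently co-transfected with an expression vector for human ERRα (F272A point mutant) and a luciferase reporter carrying a triple repeat of the estrogen response element. Cells were exposed to compound, and luciferase activity was read relative to vehicle-treated cells.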
For orientation: A reporter such as luciferase makes a cellular process visible.

For assay [5], the system named is HeLa. Put plainly: Activity at human ERRalpha F272A mutant expressed in HeLa cells assessed as estrogen response element activation after 24 to 30 hrs by luciferase reporter gene assay. The assay is classed as cell-based. Put shortly: as §1

As to `CCCCNC(=O)c1ccc(O)cc1`, the result in assay [1], in assay [2] and in assay [3] was inactive.

On to `CC(C)/C=N/NC(=O)c1ccc(O)cc1`, for which the result in assay [1], in assay [2] and in assay [3] was inactive.

Consider `CCCNC(=O)c1ccc(O)cc1`, for which the result in assay [1], in assay [2] and in assay [3] was inactive.

In the case of `C=C(/C=N/NC(=O)c1ccc(O)cc1)CC`, the result in assay [1], in assay [2] and in assay [3] was inactive.

For the compound `CC(C)CCNC(=O)c1ccc(O)cc1`, the outcome in assay [1], in assay [2] and in assay [3] was inactive.

Take `C=C(C)CNC(=O)c1ccc(O)cc1`: the outcome in assay [1], in assay [2] and in assay [3] was inactive.

For `CCCCCNC(=O)c1ccc(O)cc1`, the result in assay [1], in assay [2] and in assay [3] was inactive.

For `C=CCC/C=N/NC(=O)c1ccc(O)cc1`, the outcome in assay [1], in assay [2] and in assay [3] was inactive.

Regarding `CN(C)CCc1c[nH]c2ccc(-c3cccc4ccccc34)cc12`, the outcome in assay [4] was inactive.

With `NC(=O)c1ccc(O)cc1`, the outcome in assay [1], in assay [2] and in assay [3] was inactive.

Regarding `CCC(C)/C=N/NC(=O)c1ccc(O)cc1` (configuration not stated), the outcome in assay [1], in assay [2] and in assay [3] was inactive.

Turning to `CCC(C)C(C)/C=N/NC(=O)c1ccc(O)cc1` (configuration not stated), the result in assay [1], in assay [2] and in assay [3] was inactive.

With `CC(C)NC(=O)c1ccc(O)cc1`, the result in assay [1], in assay [2] and in assay [3] was inactive.

For `CCCCC/C=N/NC(=O)c1ccc(O)cc1`, the outcome in assay [1], in assay [2] and in assay [3] was inactive.

In the case of `CC(C)CNC(=O)c1ccc(O)cc1`, the outcome in assay [4], in assay [1], in assay [2] and in assay [3] was inactive.

As for `CNC(=O)c1ccc(O)cc1`, the outcome in assay [1], in assay [2] and in assay [3] was inactive.

On to `CC/C=N/NC(=O)c1ccc(O)cc1`, for which the outcome in assay [1], in assay [2] and in assay [3] was inactive.

`CC(C)(C)CNC(=O)c1ccc(O)cc1`: the outcome in assay [1], in assay [2] and in assay [3] was inactive.

For the compound `CCNC(=O)c1ccc(O)cc1`, the result in assay [1], in assay [2] and in assay [3] was inactive.

Regarding `CC(C)c1ccc(/C=N/NC(=O)c2ccc(O)cc2)cc1`, the outcome in assay [5] was inactive.
